The list is not random: actives were taken first. Their share in the collection is about 7.1%.
bCat KO growth: beta-catenin-lacking colon tumor cell growth suppression. viability, % at 10 µM. HCT116 beta-catenin knockout viability, CellTiter-Glo, 60 h; stronger effect = lower value. AID 818. hit rate 1.5% among 140,000;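 active means viability at or under a set limit, the compound median less 4 SD, cut at about 6% in these data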
Cav32 inh: human Cav3.2 channel inhibition, primary screen; Cav3.2-expressing cells, Fluo-4 calcium fluorescence FDSS; stronger effect = lower value; B-score at 10 µM; hit rate 4% among 100,000;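 active means single-dose well whose peak fluorescence ratio is a statistical outlier from its plate by either plate-standardised score or position-corrected B-score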
HUVEC inhibit: human endothelial cell proliferation inhibition; HUVEC proliferation, CellTiter-Glo luminescence, 72 h; stronger effect = lower value; viability, % at 10 µM (by protocol); hit rate 1.1% among 86,000; AID 648;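 active means viability at or below 30%; inactive means viability above 30%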
Fibroblast inh: blocks proliferation of human lung fibroblasts; LL 47 human lung fibroblast viability, ATP luminescence; stronger effect = lower value; viability, % at 10 µM; hit rate 1.1% among 85,000;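 active means viability at or below 50% in the single dose screen; inactive means viability above 50%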;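 further: compound exposure lasted 72 h before the ATP readout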
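Signal: luminescent ATP detection, CellTiter-Glo; assay system: LL 47 human lung fibroblasts; input: 1,150 cells/well; incubation: overnight cell rest, 72 h compound treatment at 37 °C; measure: % viability versus median cells-only luminescence; medium: IMEM growth medium with 15% fetal bovine serum; dosing: compound addition at 0.1% DMSO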
PTEN del growth: suppresses growth of cells with PTEN deletion | HCT116 PTEN-null viability, CellTiter-Glo, 60 h; stronger effect = lower value | viability, % at 10 µM | hit rate 1.2% among 140,000;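 active means viability at or below a set limit, 4 SD under the median of all tested compounds, cut at about 3.7% in these data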;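 further: PTEN knockout HCT116 line with beta catenin targeted HCT116 as companion control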
H69AR growth 86K: blocks growth of human H69AR lung tumor cells; viability, % at 10 µM; H69AR lung tumor viability, ATP luminescence, 72 h; stronger effect = lower value; hit rate 6% among 85,000;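 active means viability at or below 40%; inactive means viability above 40%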;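 further: multidrug resistant small cell line overexpressing MRP-1 efflux transporter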
Numbers stand for hits; – = inactive; · = no result given.

SMILES | bCat KO growth | Cav32 inh | HUVEC inhibit | Fibroblast inh | PTEN del growth | H69AR growth 86K
CC1(O)C(=O)C=C2C=C(c3ccc(C#N)cc3)OC=C2C1=O (stereo not drawn) | · | – | · | · | · | ·
CCSc1nc2sc3c(c2c(=O)[nH]1)CCCC3 | – | – | – | – | – | –
O=S(=O)(NCCc1csc(-c2ccccc2)n1)c1ccc2c(c1)OCCO2 | – | -6.2 | – | – | – | –
COc1cccc(C(c2nnnn2Cc2ccccc2)N2CCN(C(=O)c3ccco3)CC2)c1OC (stereo not drawn) | – | – | – | – | – | –
CC1=CC(=O)C=C(C)C1=NOc1ccccc1[N+](=O)[O-] | – | · | · | · | – | ·
CCN(CC)S(=O)(=O)c1ccc(C(=O)OCn2c(SC)nnc(C)c2=O)cc1 | – | · | · | · | – | ·
COc1cccc(C(=O)N(Cc2ccc(N(C)C)cc2)C2CCS(=O)(=O)C2)c1 (stereo not drawn) | – | – | – | – | – | –
CS(=O)(=O)N1CCC(C(=O)Nc2ccc(Oc3ccccc3)cc2)CC1 | – | – | – | – | – | 31.9
COC(=O)C(C)N(C(=O)c1ccc(C(=O)c2ccccc2)cc1)c1c(C)cccc1C (stereo not drawn) | – | -4.49 | – | – | – | –
CCC(C(=O)NC1CCCC1)N(Cc1ccco1)C(=O)Cn1nnc(-c2ccc(C)cc2)n1 (stereo not drawn) | – | -3.7 | – | – | – | –
COc1cc(C(=O)Nc2sc3c(c2C#N)CCN(C(C)=O)C3)cc(OC)c1OC | – | – | – | – | – | 23
Cc1ccc(/C(O)=C/C(=O)C(=O)NNC(=O)C(O)(c2ccccc2)c2ccccc2)cc1 | – | – | – | – | – | 11
COc1ccc(OC)c(NC(=O)c2cc(-c3cc(Cl)ccc3O)n[nH]2)c1 | – | – | – | – | – | 1.2
Cc1ccccc1N1C(=O)C(Oc2ccc(Cl)cc2)C1CNC(C)(C)C (stereo not drawn) | – | · | · | · | – | ·
Cc1coc(C)c1C(=O)CC1(O)C(=O)N(Cc2ccccc2)c2ccccc21 (stereo not drawn) | – | -4.61 | – | – | – | –
CC(=O)Nc1ccc2nc(-c3ccccn3)[nH]c2c1 | – | – | – | – | – | –
CC(C)(C)c1ccc(CN(Cc2ccccc2)C(c2ccccn2)c2nnnn2C(C)(C)C)cc1 (stereo not drawn) | – | – | – | – | – | –
O=C(Nc1cccc2c1[nH]c1ccccc12)C(F)(F)F | – | – | – | – | – | 11
Cc1cc(NCCN2CCOCC2)n2nc(C)c(-c3ccccc3)c2n1 | – | – | – | – | – | 27
CCCCOC(=O)C1=C(C)NC(=O)NC1c1ccc([N+](=O)[O-])s1 (stereo not drawn) | – | · | · | · | – | ·
O=C1c2[nH]nc(-c3ccccc3O)c2C(c2ccc(F)cc2)N1Cc1ccco1 (stereo not drawn) | – | -4.5 | – | – | – | 1.8
O=C(NCC1CCCO1)C(=Cc1cccc([N+](=O)[O-])c1)C(=O)NCC1CCCO1 (stereo not drawn) | 5.2 | · | · | · | – | ·
Cc1cc(=O)[nH]c(SCC(=O)Nc2ccc(Br)cc2)c1C#N | – | -9.8 | – | – | – | 31
CC1=C(C(=O)Nc2ccc(Cl)cc2)C2(CCCCC2)C(C(N)=O)C(=S)N1 (stereo not drawn) | – | · | · | · | – | ·
COC(=O)c1ccc2c(c1)C(C)(C)C(/C=C/c1ccccc1O)=[N+]2C | 2.4 | -3.7 | · | · | 1.8 | ·
SMILES | bCat KO growth | Cav32 inh | HUVEC inhibit | Fibroblast inh | PTEN del growth | H69AR growth 86K
[O-]/[N+](=C\c1ccncc1)c1ccc(Br)cc1 | – | · | – | – | – | –
CCCCCOC(=O)C1=C(C)NC(=O)NC1c1ccccc1OCC (stereo not drawn) | – | -5.7 | – | – | · | –
Cc1cc(C)cc(-n2c(C)cc(/C=N/NC(=O)CSc3ncccn3)c2C)c1 | – | -6.78 | · | · | – | ·
Cc1ccc(C(=O)COC(=O)CCCC(=O)Nc2cc(C(F)(F)F)ccc2Cl)cc1C | – | · | · | · | – | ·
COc1cc(C(=O)Nc2ccc(-c3nc4cc(C)ccc4o3)c(O)c2)cc(OC)c1OC | – | – | – | – | – | 23.7
O=C(CSc1nnc(SCc2ccc(Cl)cc2)s1)c1ccc2c(c1)OCO2 | – | · | · | · | – | ·
Cc1ccccc1CSCC(=O)NC(=O)NCc1ccco1 | – | – | – | – | – | –
NC(=O)/C(=C/c1ccco1)NC(=O)/C=C/c1ccccc1 | – | – | · | · | – | ·
CN(C)C(=O)Cn1c(SCC(=O)Nc2ccc3c(c2)OCO3)nc2ccccc21 | – | – | – | – | – | –
Cc1ccc(C(=O)CC2(O)C(=O)N(Cc3ccccc3Cl)c3ccccc32)o1 (stereo not drawn) | – | -5.62 | – | – | – | 18.5
Cc1cc(C2C(C#N)=C(N)Oc3n[nH]c(C)c32)c(C)s1 (stereo not drawn) | – | – | – | – | – | –
Cc1ccc(CSCC(=O)N/N=C/c2sccc2C)cc1 | – | -4.9 | · | · | – | ·
O=c1ccc(NS(=O)(=O)c2ccccc2)cn1Cc1ccc(Cl)c(Cl)c1 | – | – | · | · | – | ·
CON(C)c1nc(OCC#N)nc(N(C)C)n1 | – | · | · | · | – | ·
CN1C(=O)C(O)(CC(=O)c2cccnc2)c2ccccc21 (stereo not drawn) | – | – | · | · | – | ·
O=C(CN1CCN(c2nc(-c3ccc(F)cc3)cs2)CC1)Nc1ccc2c(c1)OCO2 | – | – | – | – | – | 40.0
CCc1c(O)c(/C(C)=N\O)c(=O)n(-c2ccccc2)c1-c1ccccc1 | – | · | · | · | – | ·
Cc1[nH]n(-c2cccc3ccccc23)c(=O)c1/C=N/NC(=O)c1cccc([N+](=O)[O-])c1 | 4.5 | · | · | · | 3.6 | ·
Cc1ccc(S(=O)(=O)N2CCCC2C(=O)Nc2nc3c(s2)CCCC3)cc1 (stereo not drawn) | – | – | – | – | – | –
CCOC(=O)c1sc(/N=C/c2ccc(O)cc2O)cc1C | – | · | · | · | – | ·
CCCOc1ccc(NC(=O)CC2C(=O)N(C)C(=S)N2Cc2cccs2)cc1 (stereo not drawn) | – | -3.9 | · | · | – | ·
COc1ccc(C(=O)CSc2nnc(NC(=O)C3CC(=O)N(c4ccccc4C)C3)s2)cc1 (stereo not drawn) | – | · | · | · | – | ·
COc1ccc(C(=O)C(OC(=O)c2ccccc2)c2ccccc2)cc1 (stereo not drawn) | – | · | · | · | – | ·
Cc1ccc(S(=O)(=O)N2CCN(C(=O)c3cc(=O)[nH]c4ccccc34)CC2)c(C)c1 | – | – | – | – | – | 39.0
COC(=O)CN1C(c2ccccc2)=Nc2ccc(Cl)cc2C1c1ccccc1 (stereo not drawn) | – | -6.7 | · | · | – | ·
Cc1ccc(N/C(SCc2ccccc2C)=C(/C#N)C(=O)NCc2ccco2)cc1C | – | -5.3 | – | – | – | –
O=C(/C=C/Nc1ccc(F)cc1)c1ccco1 | – | – | – | – | – | –
CCCCN(CCCC)C(=O)c1nsnc1-c1ccccc1O | – | – | – | – | – | –
